Assay results taken from publication PMC12800764 (ESMO Open, 2025).
“Also recorded” adds a separate entry of the source.

Columns and labels:
desmoid tumors = details: patients with desmoid tumors; cited from earlier work
[1] = tested on: patients with advanced, unresectable, or recurrent solid tumors; assay: Safety assessments; type: in vivo, human
Summary of the method: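 Safety covered all AEs of any grade, including DLTs and serious AEs, graded by NCI CTCAE v5.0. Hematology, chemistry and urinalysis were sampled before dosing at scheduled visits. Oral test compound was given b.i.d. in 28-day cycles (10-160 mg dose-escalation; 100 or 120 mg expansion). The analysis set was all patients receiving ≥1 dose.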

[2] = Plasma pharmacokinetics of E7386, noncompartmental analysis, Study 103; type: in vivo, human; details: 10-160 mg b.i.d.
[3] = tested on: patients with advanced, unresectable, or recurrent solid tumors; assay: Dose-limiting toxicity evaluation; type: in vivo, human
Summary of the method: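 A 3 + 3 escalation started at 10 mg b.i.d. oral, given continuously in 28-day cycles; 10, 15 and 20 mg were predefined. Above 20 mg, steps were 100%, 40%-60% or 25%-39% depending on treatment-related grade 2 or ≥3 toxicity. DLTs were drug-related AEs in cycle 1 (28 days), graded by CTCAE v5.0. Patients dosed as planned in C1, or having a DLT, formed the analysis set.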

[4] = tested on: patients with advanced, unresectable, or recurrent solid tumors; assay: Bone assessments; type: in vivo, human
Summary of the method: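 Both parts used DXA bone density at screening, C2D1 and every 12 weeks (±7 days) from C1D1. Fasting serum β-CTX was measured at screening, C2D1, C3D1, then every 8 weeks and at end of treatment. Dose-escalation added β-CTX at C1D15; expansion added DXA (C2D1 ±7 days) at end of treatment and when clinically indicated. Osteoporosis (T-score < −2.5) and untreated bone metastasis excluded patients.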

[5] = tested on: advanced, unresectable, or recurrent solid tumors; assay: Antitumor activity by investigators, RECIST v1.1, Study 103; type: in vivo, human
Summary of the method: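 Investigators assessed tumors by CT/MRI every 8 weeks, at end of treatment and when clinically indicated, using the screening modality and settings, per RECIST v1.1. Endpoints were objective response (CR/PR), disease control (CR/PR/SD) and clinical benefit (CR, PR, or SD lasting ≥23 weeks). All patients receiving ≥1 dose of oral test compound (b.i.d., 28-day cycles) were analysed.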

bone formation = details: rats; 7-day repeated-dose toxicity study; ref Data on file; cited from earlier work
Apc^Min/+ mice = details: cited from earlier work
ECC10 xenograft = details: human gastric cancer cell line (ECC10) xenograft model; cited from earlier work
[6] = tested on: activating transcription factor 4 pathway; details: preclinical models of HCC; cited from earlier work
advanced solid tumors = details: 0 of 25; cited from earlier work
endometrial cancer = details: cited from earlier work

Question: Which Nausea incidence (desmoid tumors) does the source give for `C[C@@H]1C[C@H](C)CN(S(=O)(=O)c2ccc3c(c2)C(=NO)c2cc(S(=O)(=O)N4C[C@H](C)C[C@H](C)C4)ccc2C3=NO)C1` [tegavivint] here?
Answer: The Nausea incidence was 33%.

Question: What does the source list for `C=CCN1CC(=O)N2[C@@H](Cc3ccc(O)cc3F)C(=O)N(Cc3cccc(N4CC(N5CCN(CC)CC5)C4)n3)C[C@@H]2N1C(=O)NCc1ccccc1` [E7386]?
Answer: Deaths due to TEAEs ([1]; both parts): No patients died due to TEAEs; Nausea (TEAE) frequency ([1]; dose-escalation part): 83.3%; Patients with grade ≥3 TEAEs ([1]; dose-escalation part): 15 patients; Patients with grade ≥3 anemia ([1]; dose-escalation part): four; Vomiting (TEAE) frequency ([1]; dose-escalation part): 61.1%; TEAEs leading to dose interruption ([1]; dose-escalation part, 13 patients): 36.1%; Patients with TEAEs ([1]; dose-escalation part, 35 of 36 patients): 97.2%; TEAEs leading to dose reduction ([1]; dose-escalation part, one patient (decreased appetite)): 2.8%; TEAEs leading to study-drug discontinuation ([1]; dose-escalation part, two patients, not considered related to treatment): 5.6%; Nausea (TEAE) frequency ([1]; expansion part): 84.2%; Patients with grade ≥3 TEAEs ([1]; expansion part): 10 patients; Patients with grade ≥3 anemia ([1]; expansion part): two; Patients with grade ≥3 hyponatremia ([1]; expansion part): two; Patients with grade ≥3 nausea ([1]; expansion part): one; TEAEs leading to study-drug discontinuation ([1]; expansion part): No patient in the expansion part discontinued the study drug due to TEAEs; Vomiting (TEAE) frequency ([1]; expansion part): 73.7%; TEAEs leading to dose interruption ([1]; expansion part, 5 patients): 26.3%; Patients with TEAEs ([1]; expansion part, 18 of 19 patients): 94.7%; TEAEs leading to dose reduction ([1]; expansion part, four patients): 21.1%; E7386 exposure versus dose ([2]; single and repeat dose, large inter-subject variability): generally increased with dose; Time at which maximum plasma concentration was reached ([2]; after oral administration on C1D1): 0.5 to 2.0 h; Geometric mean accumulation ratios for AUC ([2]; for each dose): 1.12-3.81; Geometric mean accumulation ratios for Cmax ([2]; for each dose): 0.65-3.97; Patients with dose-limiting toxicities (grade 3 decreased appetite) ([3]; 160 mg b.i.d. cohort, cycle 1, dose-escalation): two; Dose-limiting toxicities ([3]; 10-120 mg b.i.d. cohorts, dose-escalation): no DLTs were observed; Recommended dose of E7386 monotherapy ([3]; oral, 28-day cycles): 120 mg b.i.d.; Patients with T-score < −2.5 as per DXA scan during the study ([4]; 1 of 55 patients, spine: −2.4 at screening to −2.6 on C2D1): 1.8%; Patients with asymptomatic, post-baseline elevations in β-CTX >1000 pg/ml ([4]; 7 of 55 patients): 12.7%; Bone fractures ([4]; either part of the study): No bone fractures were reported; also recorded: no bone fracture was observed; Patients achieving partial response (PR) ([5]; dose-escalation part, SBC at 15 mg b.i.d. and desmoid tumor at 80 mg b.i.d.): two; Partial responses ([5]; expansion part): No PRs were observed; Treatment duration with durable SD ([5]; expansion part, patient with CRC (APC/KRAS/TP53 mutations), 100 mg b.i.d., no tumor size reduction): ~7 months; Treatment duration with durable SD ([5]; expansion part, patient with HCC, 120 mg b.i.d., with tumor size reduction): ~7 months; Antitumor activity in patients with CRC ([5]; irrespective of APC mutation status): did not indicate antitumor activity; Treatment period of responder (PR) ([5]; patient with desmoid tumor, 80 mg b.i.d. cohort, ongoing at data cut-off): > 3.5 years; Treatment duration with durable SD ([5]; patient with solid pseudopapillary neoplasm of the pancreas, 30 mg b.i.d. cohort): > 2.5 years; Doses at which effects on bone formation were observed (bone formation): ≥ 60 mg/kg; Polyp formation in the intestine (Apc^Min/+ mice): suppressed polyp formation; Tumor growth (ECC10 xenograft): inhibited tumor growth; Effect on activating transcription factor 4 pathway [6]: up-regulate the activating transcription factor 4 pathway

Question: For `Cc1c(-c2ccnc(C(F)(F)F)c2)ncn1CC(=O)Nc1ccc(-c2cnccn2)cn1` [RXC004], which “Objective response rate (ORR)” value (advanced solid tumors) is on record?
Answer: The value was 0%.

B1: DKN-01: a DKK-1 antibody targeting the Wnt signaling pathway (antibody, chains of the INN, looked up, V domains shown)
VH: EVQLVESGGGLVQPGGSLRLSCAASGFTFSSYTMSWVRQAPGKGLEWVATISGGGFGTYYPDSVKGRFTISRDNAKNSLYLQMNSLRAEDTAVYYCARPGYNNYYFDIWGQGTTVTVSS
VL: EIVLTQSPATLSLSPGERATLSCHASDSISNSLHWYQQKPGQAPRLLIYYARQSIQGIPARFSGSGSGTDFTLTISSLEPEDFAVYYCQQSESWPLHFGGGTKVEIK
Question: For B1, which TEAE nausea incidence (endometrial cancer) is on record?
Answer: Its TEAE nausea incidence is 48.3%.

Question: And the TEAE vomiting incidence (endometrial cancer)?
Answer: Its TEAE vomiting incidence is 24.1%.

Question: And the “Objective response rate (ORR)” value (endometrial cancer; endometrial cancer, 2 of 26)?
Answer: The value was 7.7%.
